Measurements from article PMC3302728 (Nature Communications, 2011).

How the values were obtained:
[1] = molecular target: GluN2D ligand-binding domain (Rattus norvegicus, UniProt Q62645, DEL565-685); assay: X-ray crystallography; details: co-crystal with 10 mM ligand; D1-D2 cleft
[2] = molecular target: GluN1/GluN2D NMDA receptor (Rattus norvegicus, UniProt P35439+Q62645); assay: EC50 of agonist response; type: cell-based
Outline: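 Xenopus laevis oocytes injected with 5-10 ng cRNA (GluN1:GluN2 ratio 1:2), stored at 15°C, recorded 2-4 days later at 23°C. Two-electrode voltage clamp at -30 to -60 mV in pH 7.4 HEPES bath with Ba2+ and 30 μM glycine. Concentration-response curves fitted per oocyte with a Hill equation to give EC50 and Hill coefficient.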

Chain of GluN2D ligand-binding domain (Q62645 424-564, stated change not applied): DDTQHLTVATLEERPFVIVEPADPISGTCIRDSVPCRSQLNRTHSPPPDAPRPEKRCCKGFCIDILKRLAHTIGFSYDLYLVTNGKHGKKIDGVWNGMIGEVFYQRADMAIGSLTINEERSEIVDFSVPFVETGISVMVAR
Chain of GluN2D ligand-binding domain (Q62645 686-827, stated change not applied): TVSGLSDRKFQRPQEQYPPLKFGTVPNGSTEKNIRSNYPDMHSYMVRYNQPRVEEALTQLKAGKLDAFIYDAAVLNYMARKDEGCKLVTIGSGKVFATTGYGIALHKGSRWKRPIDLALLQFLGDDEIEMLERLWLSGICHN
Chain of GluN1/GluN2D NMDA receptor (Q62645 28-1323, other chains not shown): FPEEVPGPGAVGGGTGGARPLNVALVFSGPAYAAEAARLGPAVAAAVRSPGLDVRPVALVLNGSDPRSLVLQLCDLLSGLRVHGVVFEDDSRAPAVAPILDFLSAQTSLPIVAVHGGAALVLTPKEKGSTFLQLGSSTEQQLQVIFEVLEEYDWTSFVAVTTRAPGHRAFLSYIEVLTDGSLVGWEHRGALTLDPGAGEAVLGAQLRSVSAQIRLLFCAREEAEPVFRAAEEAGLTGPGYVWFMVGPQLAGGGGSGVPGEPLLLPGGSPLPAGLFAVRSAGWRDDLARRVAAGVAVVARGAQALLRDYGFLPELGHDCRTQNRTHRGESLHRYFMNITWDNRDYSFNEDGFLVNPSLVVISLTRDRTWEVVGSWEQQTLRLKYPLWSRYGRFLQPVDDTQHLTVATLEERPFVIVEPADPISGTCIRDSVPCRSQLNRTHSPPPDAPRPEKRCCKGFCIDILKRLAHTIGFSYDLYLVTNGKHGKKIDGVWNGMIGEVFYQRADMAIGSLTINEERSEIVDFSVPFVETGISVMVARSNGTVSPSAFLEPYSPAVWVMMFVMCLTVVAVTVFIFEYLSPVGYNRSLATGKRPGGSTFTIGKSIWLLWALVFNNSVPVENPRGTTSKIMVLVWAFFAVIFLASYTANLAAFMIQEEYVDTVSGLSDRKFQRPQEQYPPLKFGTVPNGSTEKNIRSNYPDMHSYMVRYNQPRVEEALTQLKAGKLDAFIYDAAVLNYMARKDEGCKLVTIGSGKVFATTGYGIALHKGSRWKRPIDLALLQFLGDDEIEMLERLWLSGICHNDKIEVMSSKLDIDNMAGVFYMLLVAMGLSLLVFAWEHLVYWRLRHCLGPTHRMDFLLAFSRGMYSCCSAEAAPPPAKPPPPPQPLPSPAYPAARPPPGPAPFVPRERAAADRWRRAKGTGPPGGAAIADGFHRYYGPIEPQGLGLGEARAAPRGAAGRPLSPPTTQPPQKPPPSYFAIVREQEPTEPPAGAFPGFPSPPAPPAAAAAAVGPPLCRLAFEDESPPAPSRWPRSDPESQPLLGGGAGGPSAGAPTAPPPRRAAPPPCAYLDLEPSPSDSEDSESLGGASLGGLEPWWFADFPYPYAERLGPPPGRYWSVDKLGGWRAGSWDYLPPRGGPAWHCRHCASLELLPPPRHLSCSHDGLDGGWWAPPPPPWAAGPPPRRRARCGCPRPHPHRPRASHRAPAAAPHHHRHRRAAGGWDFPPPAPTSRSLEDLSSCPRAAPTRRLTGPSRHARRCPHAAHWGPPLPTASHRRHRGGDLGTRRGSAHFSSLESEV

| SMILES | X-ray crystallography [1] | EC50 [2] [µM] |
| --- | --- | --- |
| N[C@H](CCC(=O)O)C(=O)O [D-glutamate] | GluN2D ligand-binding domain structures in complex with D- and L-glutamate, L-aspartate, and NMDA | – |
| N[C@@H](CC(=O)O)C(=O)O [L-aspartate] | GluN2D ligand-binding domain structures in complex with D- and L-glutamate, L-aspartate, and NMDA | 5 |
| N[C@@H](CCC(=O)O)C(=O)O [L-glutamate] | GluN2D ligand-binding domain structures in complex with D- and L-glutamate, L-aspartate, and NMDA | – |
